Experimental data from different studies.
Compare with care: the assays were run in different laboratories. pEC50, pIC50: −log10 of the molar value.
Cell line: MDA-MB-231
Read-out: cell growth or viability

COc1cccc2c1C(=O)c1c(O)c3c(c(O)c1C2=O)C[C@@](O)(C(=O)CO)C[C@@H]3O[C@H]1C[C@H](N)[C@H](O)[C@H](C)O1  pIC50 (MTT; 24 h): 5.22
CCN(CC)CCNC(=O)c1c(C)[nH]c(/C=C2\C(=O)Nc3ccc(F)cc32)c1C  pEC50 (MTT; 72 h): 5.47
O=C(Nc1ccc(Cl)cc1)Nc1ccc(Oc2nc3ccccc3n3cnnc23)cc1  viability (MTT; 3.125 µM; 24 h): 100%
NCCC(=O)Nc1ccccc1/N=c1\cc(-c2ccc3c(c2)OCCO3)oc2cc(F)ccc12  inhibition (CCK-8; 1 µM): 52.9%
CNC(=O)c1cc(Oc2ccc(NC(=O)Nc3ccc(Cl)c(C(F)(F)F)c3)cc2)ccn1  viability (MTT; 25 µM; 24 h): 24.3%
COc1cccc2c1C(=O)c1c(O)c3c(c(O)c1C2=O)C[C@@](O)(C(=O)CO)C[C@@H]3O[C@H]1C[C@H](N)[C@H](O)[C@H](C)O1  pEC50 (MTT; 72 h): 7.66
NCCC(=O)Nc1ccccc1/N=c1\cc(-c2ccc3nc(N)oc3c2)oc2ccccc12  inhibition (CCK-8; 1 µM): 68.6%
Nc1nc(S)nc(O)c1N=Cc1cn(-c2ccccc2)nc1-c1ccc(Cl)cc1  CC50 (48 h): 18.4 µM
COc1ccc2/c(=N/c3ccccc3NC(=O)[C@H](C)N)cc(-c3ccc4c(c3)OCCO4)oc2c1  inhibition (CCK-8; 1 µM): 13.8%
O=C(Nc1ccccc1)Nc1ccc(Oc2nc3ccccc3n3cnnc23)cc1  viability (MTT; 3.125 µM; 24 h): 100%
Cc1ccc(-c2nn(-c3ccccc3)cc2C=Nc2c(N)nc(S)nc2O)cc1  CC50 (48 h): 14.3 µM
NCCC(=O)Nc1ccc(/N=c2\cc(-c3ccc4c(c3)OCO4)oc3ccccc23)cc1  inhibition (CCK-8; 1 µM): 5.95%
Cc1ccc(C=NNC(=O)C2CC(=O)N(c3ccc(F)cc3F)C2)cc1 (stereo not shown)  pEC50 (MTT; 72 h): 4.64
